From PubChem
Cneo AK release: causes C. neoformans cell lysis | adenylate kinase release luminescence, 4 h; normalised: neutral wells 0, clomiphene wells 100 | lysis activity, % at 15 µM | 360,000 compounds, 0.2% hits | AID 651654;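 active means mean lysis activity across replicates of at least 80%, whatever share of replicates individually reach that level; inactive means mean lysis activity below 80%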
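Material – log-phase Cryptococcus neoformans yeast cells · Input – 5 × 10^6 yeast cells/mL · Medium – fresh YPD growth medium · Doses – single compound concentration per well · Timing – static 4 h at 37 °C with compound, 1 h detection · Detection – adenylate kinase release luminescence · Read-out – signal increase indicating cell lysis · Control set – Clomiphene as positive lysis control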
DENV2 CPE: inhibitors of DENV2 cytopathic effect; DENV2-infected cells, cytopathic effect rescue, plate reader; CPE inhibition, % at 9.99 µM; 350,000 compounds, 1.7% hits; AID 651640; in the data active means CPE inhibition above about 20%, passing the limit was not always enough; inconclusive means no clear call, values can overlap the other calls; tested in BHK-21 cells
S100A4 inh HTS: blocks human S100A4 binding to myosin IIA peptide. P26447. S100A4/TAMRA-MyoIIA peptide fluorescence polarization. inhibition, % at 10.7 µM. 360,000 compounds, 0.14% hits. AID 652163;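 active means mean inhibition of at least 70% across replicates, with every replicate also reaching that level; inconclusive means mean inhibition reaches 70% but some replicates fall short; inactive means mean inhibition below 70%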
Target sequence (P26447 whole entry, looked up): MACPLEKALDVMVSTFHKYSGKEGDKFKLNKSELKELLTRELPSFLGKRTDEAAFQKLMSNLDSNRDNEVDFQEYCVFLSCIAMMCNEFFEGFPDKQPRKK
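Compound dosing: one dose per compound; test system: human S100A4 monomer with TAMRA-labelled myosin IIA peptide; probe or stimulus: TAMRA-labelled myosin IIA heavy-chain peptide probe, 5 nM; medium: HEPES buffer with Ca2+, pH 7.2; schedule: 5 min incubation before reading; benchmarks: neutral control DMSO, positive control TFP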
PfHsp90 set2: growth inhibition of yeast expressing Plasmodium Hsp90; S. cerevisiae expressing PfHsp90, BacTiter-Glo ATP, 48 h; yeast lacking PDR1 and PDR3 efflux regulators; inhibition, % at 9.4 µM; 310,000 compounds, 0.32% hits; AID 504621;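 active means every replicate shows inhibition above about 80%, whatever the replicate mean, limit read from the data; inconclusive means mean inhibition reaches the set limit but some replicate falls short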
Ecoli rRNA inh: inhibitors of bacterial rRNA selective over humanized ribosomes; GFP signal change (wild-type ribosome), % (no concentration beside the values); 350,000 compounds, 1.6% hits; E. coli WT GFP vs humanized-ribosome RFP mutants, fluorescence, 24 h; stronger effect = lower value; DMSO median 0, no signal -100; AID 720706;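 active means significant combined selectivity score with lowered wild-type GFP, culture density cut under 30%, mutant RFP and density less affected; inactive means any of these conditions unmet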
MLL AF4-AF9 inh: inhibitors of human MLL-AF4/AF9 interaction; P42568; AlphaScreen, biotin-AF4 peptide binding to FLAG-AF9; inhibition, % at 10 µM; 350,000 compounds, 0.47% hits; AID 651704;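 active means every replicate reaching a set inhibition limit, whatever the replicate mean, cut at about 25% in these data; inconclusive means mean inhibition reaches that limit but some replicates miss it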
Target sequence (P42568 whole entry, looked up): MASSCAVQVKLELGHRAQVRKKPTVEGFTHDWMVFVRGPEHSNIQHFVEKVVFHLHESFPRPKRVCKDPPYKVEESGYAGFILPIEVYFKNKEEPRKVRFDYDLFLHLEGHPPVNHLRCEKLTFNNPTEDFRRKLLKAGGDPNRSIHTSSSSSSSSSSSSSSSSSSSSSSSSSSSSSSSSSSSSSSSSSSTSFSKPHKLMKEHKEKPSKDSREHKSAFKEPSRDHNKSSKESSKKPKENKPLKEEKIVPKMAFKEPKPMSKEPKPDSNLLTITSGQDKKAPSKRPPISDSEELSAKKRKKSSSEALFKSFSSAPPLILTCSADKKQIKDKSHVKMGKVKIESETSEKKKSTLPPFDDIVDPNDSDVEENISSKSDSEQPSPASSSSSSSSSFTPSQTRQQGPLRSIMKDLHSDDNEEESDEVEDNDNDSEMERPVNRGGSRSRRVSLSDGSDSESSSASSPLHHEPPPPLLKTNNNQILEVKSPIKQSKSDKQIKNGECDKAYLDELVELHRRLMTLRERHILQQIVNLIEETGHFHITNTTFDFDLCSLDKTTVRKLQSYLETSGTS
Each line names hits and unclear results; the compound was inactive in the other large screens. An excerpt weighted towards active compounds, which were near 3.2% of everything screened.

COc1ccc(OC(=O)N(C)C[C@@H]2OCc3ccccc3-c3ccccc3C(=O)N([C@H](C)CO)C[C@@H]2C)cc1	none (no result: PfHsp90 set2)
COCCNC(=S)N(CCc1c(C)[nH]c2ccc(OC)cc12)Cc1ccco1	none
O=C1Nc2ccccc2/C1=C/C(=O)c1cccs1	none (no result: DENV2 CPE, S100A4 inh HTS, Ecoli rRNA inh, MLL AF4-AF9 inh)
O=C(COC(=O)c1cnccn1)c1ccc(Cl)cc1	none (no result: Cneo AK release)
O=C(CCc1nc2ccccc2s1)OCC(=O)c1ccccc1	Ecoli rRNA inh -20 (no result: Cneo AK release, DENV2 CPE)
COc1ccc(NC(=O)CN(C)S(=O)(=O)c2cccs2)cc1	none (no result: DENV2 CPE, S100A4 inh HTS, Ecoli rRNA inh, MLL AF4-AF9 inh)
CC(=O)NC[C@@H]1[C@@H](c2ccc(-c3ccccc3F)cc2)[C@@H](CO)N1C(C)=O	DENV2 CPE 20 (no result: PfHsp90 set2)
COc1ccc(CNC(=O)C[C@H]2C=C[C@@H](NC(=O)Nc3ccc4c(c3)OCO4)[C@H](CO)O2)cc1	none (no result: PfHsp90 set2)
COc1ccc(NC(=O)Nc2ccc3c(c2)C(=O)N([C@H](C)CO)C[C@H](C)[C@@H](CN(C)C(=O)Cc2ccccc2)OCCCC[C@@H](C)O3)cc1	DENV2 CPE 68.4 (no result: PfHsp90 set2)
Cc1ccc(Nc2nc(N)c3ccccc3n2)cc1Cl	none
C[C@@H]1CN([C@H](C)CO)C(=O)c2cc(NC(=O)C3CC3)ccc2O[C@@H]1CN(C)C(=O)Nc1ccc2c(c1)OCO2	S100A4 inh HTS 103 (no result: PfHsp90 set2)
C[C@@H](NC(=O)C[C@H]1C=C[C@@H](NC(=O)Nc2ccc3c(c2)OCO3)[C@H](CO)O1)c1ccccc1	none (no result: PfHsp90 set2)
COc1cccc(-c2ccc3n(c2=O)C[C@H]2[C@H](CO)[C@@H](C(=O)N4CCCCC4)N[C@@H]32)c1	none (no result: PfHsp90 set2)
Cc1cccc(N2CCN(C(=O)Cn3nc(C)n4cccc4c3=O)CC2C)c1 (configuration not stated)	none
COc1ccccc1/C=C/c1ccc2cccc(O)c2n1	MLL AF4-AF9 inh 27
COc1ccc(CCNC(=O)c2nc(-c3cccs3)no2)cc1OC	Ecoli rRNA inh -22.3 (no result: Cneo AK release)
COc1cc(C2CC(=O)c3c(O)cc(O)cc3O2)ccc1O (configuration not stated)	none (no result: Ecoli rRNA inh)
COC(=O)c1ccc(COc2ccc(/C=N/N3CCN(C)CC3)cc2)cc1	none (no result: Cneo AK release)
Cc1onc(-c2c(Cl)cccc2Cl)c1C(=O)NN1CCCCCC1	Ecoli rRNA inh -13
CCC(=O)Nc1ccc2c(c1)C(=O)N(C)[C@H]1CC[C@@H](CC(=O)N[C@@H](C)c3ccccc3)O[C@H]1CO2	DENV2 CPE 71 (no result: PfHsp90 set2)
CCO[C@H]1OC(C(=O)N2CCN(Cc3ccccc3)CC2)=C[C@@H](c2ccccc2)[C@@H]1CCCO	Ecoli rRNA inh -32
COc1ccc2c3c([nH]c2c1)[C@@H](CO)N(S(C)(=O)=O)CC31CCN(CC2CC2)CC1	none (no result: Cneo AK release, PfHsp90 set2)
O=C(N/N=C/c1ccco1)c1cc(-c2ccc(Cl)s2)[nH]n1	Ecoli rRNA inh -26 (no result: Cneo AK release)
O=C(Nc1ccc2c(c1)OCCO2)c1cc2sccc2n1Cc1ccccc1	none (no result: DENV2 CPE, S100A4 inh HTS, Ecoli rRNA inh, MLL AF4-AF9 inh)
COc1ccc(NC(=O)Nc2cccc3c2O[C@H](CN(C)C(=O)NC(C)C)[C@H](C)CN([C@@H](C)CO)C3=O)cc1	none (no result: PfHsp90 set2)
CNC[C@H]1Oc2ccc(NC(=O)Cc3ccccc3)cc2C(=O)N([C@H](C)CO)C[C@@H]1C	none (no result: PfHsp90 set2)
COc1ccc(-c2cnc3c(c2)C(=O)N([C@H](C)CO)C[C@H](C)[C@H](CN(C)C(=O)C2CCCCC2)O3)cc1	none (no result: Cneo AK release, DENV2 CPE, S100A4 inh HTS, PfHsp90 set2, MLL AF4-AF9 inh)
CCOC(=O)C1CCCN(c2c(N3CCOCC3)c(=O)c2=O)C1 (configuration not stated)	DENV2 CPE 46
N#Cc1nc(COc2ccc(-c3ccccc3)cc2)oc1NCCCN1CCOCC1	none (no result: DENV2 CPE, S100A4 inh HTS, Ecoli rRNA inh, MLL AF4-AF9 inh)
CCN1CCN(c2ccc(S(=O)(=O)N3CCCCC3)cc2NC(=O)c2ccc(C)c(C)c2)CC1	DENV2 CPE 38
O=C(NCCc1ccncc1)[C@@H]1[C@@H](CO)[C@@H]2Cn3c(ccc(-c4ccncc4)c3=O)[C@H]1N2	none (no result: PfHsp90 set2)
C[C@@H]1CN([C@@H](C)CO)C(=O)c2cccc(NS(=O)(=O)c3cccs3)c2O[C@H]1CN(C)CC1CCCCC1	DENV2 CPE 34 (no result: PfHsp90 set2)
C=CCN1C(=O)c2ccccc2Sc2ccc(C(=O)NC(C)C)cc21	none
COc1cccc(C2(c3cccc(OC)c3)CC2C(=O)Nc2ccc(F)cc2)c1 (configuration not stated)	DENV2 CPE 32
C[C@@H]1CN([C@H](C)CO)C(=O)Cc2cc(NS(=O)(=O)c3ccc(Cl)cc3)ccc2O[C@H]1CN(C)Cc1ccc(C(=O)O)cc1	none (no result: Cneo AK release, PfHsp90 set2)
C[C@@H]1CN([C@H](C)CO)C(=O)c2cc(C3=CCCCC3)cnc2O[C@H]1CN(C)C(=O)c1ccc2c(c1)OCO2	DENV2 CPE 54 (no result: PfHsp90 set2)
C[C@H]1CCCCO[C@H](CN(C)CC2CCCCC2)[C@@H](C)CN([C@@H](C)CO)C(=O)c2cc(NS(=O)(=O)c3ccccc3)ccc2O1	none (no result: PfHsp90 set2)
O=C(Cc1ccccc1)N[C@H]1CC[C@H](CC(=O)N2CCOCC2)O[C@@H]1CO	none (no result: PfHsp90 set2)
O=c1c2c3c(sc2ncn1/N=C/c1ccc([N+](=O)[O-])o1)CCCC3	PfHsp90 set2 105 (no result: DENV2 CPE, MLL AF4-AF9 inh)
